Data on six compounds can be found in ChEMBL document CHEMBL3286311, “Novel and high affinity fluorescent ligands for the serotonin transporter based on (s)-citalopram” (ACS Med Chem Lett, 2014).

Activity calls are given as the source filed them. No cut-off for these calls is given here.

Usually Ki stands for a dissociation constant, usually derived from enzyme kinetics or from competition with a known ligand.

Assay [1] concerns the target T1, Sodium-dependent dopamine transporter (Homo sapiens, UniProt Q01959). Kind of assay: Inhibition of 2,5,6-[3H]-dopamine uptake at human DAT expressed in African green monkey COS7 cells at 10 uM incubated for 10 mins prior to radioligand addition measured after 5 mins by scintillation counting analysis. It is filed as cell-based. Particulars: COS-7.
The target in assay [2] is T2, Sodium-dependent noradrenaline transporter (Homo sapiens, UniProt P23975). The assay is described as follows: Inhibition of 2,5,6-[3H]-dopamine uptake at human NET expressed in African green monkey COS7 cells at 10 uM incubated for 10 mins prior to radioligand addition measured after 5 mins by scintillation counting analysis. Particulars: COS-7. It is filed as cell-based.
T2 sequence (P23975 whole entry): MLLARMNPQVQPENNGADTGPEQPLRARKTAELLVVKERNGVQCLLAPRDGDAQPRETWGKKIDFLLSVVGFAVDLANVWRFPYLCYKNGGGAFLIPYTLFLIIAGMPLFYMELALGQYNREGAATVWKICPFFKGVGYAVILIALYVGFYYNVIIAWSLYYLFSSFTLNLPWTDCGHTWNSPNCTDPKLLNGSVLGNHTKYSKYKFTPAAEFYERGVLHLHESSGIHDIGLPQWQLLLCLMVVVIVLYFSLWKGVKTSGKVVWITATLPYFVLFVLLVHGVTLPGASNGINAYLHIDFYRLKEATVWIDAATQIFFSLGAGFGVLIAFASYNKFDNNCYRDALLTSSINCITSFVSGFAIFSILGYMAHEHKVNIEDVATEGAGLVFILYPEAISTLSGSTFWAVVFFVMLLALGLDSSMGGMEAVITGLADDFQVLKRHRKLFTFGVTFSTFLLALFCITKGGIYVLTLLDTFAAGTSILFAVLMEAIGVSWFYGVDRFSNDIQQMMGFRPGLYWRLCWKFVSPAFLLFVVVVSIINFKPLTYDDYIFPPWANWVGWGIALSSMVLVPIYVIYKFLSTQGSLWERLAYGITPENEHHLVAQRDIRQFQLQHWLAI

Assay [3] addresses T3, Sodium-dependent serotonin transporter (Homo sapiens, UniProt P31645). Kind of assay: Inhibition of 5-hydroxy[3H]tryptamine uptake at human SERT expressed in African green monkey COS7 cells incubated for 10 mins prior to radioligand addition measured after 5 mins by scintillation counting analysis. It is filed as cell-based, COS-7.
Target sequence in this assay (P31645 whole entry): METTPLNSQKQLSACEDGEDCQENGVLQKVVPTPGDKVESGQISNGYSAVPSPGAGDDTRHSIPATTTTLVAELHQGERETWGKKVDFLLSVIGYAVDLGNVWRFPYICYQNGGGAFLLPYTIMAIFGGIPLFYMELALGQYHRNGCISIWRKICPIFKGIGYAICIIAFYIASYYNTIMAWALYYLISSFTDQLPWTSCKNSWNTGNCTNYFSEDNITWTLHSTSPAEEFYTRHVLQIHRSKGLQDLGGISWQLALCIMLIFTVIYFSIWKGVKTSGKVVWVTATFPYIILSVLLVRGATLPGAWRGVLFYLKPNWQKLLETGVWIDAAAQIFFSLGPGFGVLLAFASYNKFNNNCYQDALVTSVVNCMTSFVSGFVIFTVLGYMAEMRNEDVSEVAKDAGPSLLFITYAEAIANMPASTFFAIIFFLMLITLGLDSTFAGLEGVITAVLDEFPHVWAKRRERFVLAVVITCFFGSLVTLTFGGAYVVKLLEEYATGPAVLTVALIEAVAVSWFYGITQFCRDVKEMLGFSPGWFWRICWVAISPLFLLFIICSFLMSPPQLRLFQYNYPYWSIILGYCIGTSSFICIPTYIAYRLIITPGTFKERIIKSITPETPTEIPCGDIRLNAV
Assay [4] concerns the target T3, Sodium-dependent serotonin transporter. Kind of assay: Displacement of [3H]-S-citalopram from human SERT expressed in African green monkey COS7 cells incubated for 10 mins prior to [3H]-S-citalopram addition measured after 2 hrs by scintillation counting analysis. It is filed as cell-based, COS-7. The procedure, abridged:
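Competition binding at hSERT in transiently transfected COS7 cells with [3H]-S-citalopram (2 nM) as radioligand. IC50 came from nonlinear regression and was converted to Ki using a Kd for [3H]-S-citalopram determined in parallel. SE interval is from pKi ± SE. Values are means of three to four experiments, each in triplicate.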
Target sequence in this assay (P31645 whole entry): as above

Assay [5] shares this target. Kind of assay: Binding affinity to N-terminal EGFP-tagged SERT (unknown origin) expressed in HEK293 cells at 20 nM after 10 mins by confocal laser scanning microscopy. It is filed as cell-based. In a few lines: (§1)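 Live confocal imaging of HEK293 cells transiently expressing SERT with an N-terminal EGFP tag. Cells were incubated at room temperature with 20 nM ligand and imaged at 0, 1, 5, 10 or 20 min. Rhodamine signal was compared with the EGFP signal and merged with a transmission image. Paroxetine (100 μM) was coincubated as the specificity control. Three identical experiments were run.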
Target sequence in this assay (P31645 whole entry, looked up): as the sequence (P31645 whole entry) above

Assay [6] shares this target. The assay is described as follows: Binding affinity to N-terminal EGFP-tagged SERT (unknown origin) expressed in HEK293 cells at 20 nM after 10 mins by confocal laser scanning microscopy in presence of SERT inhibitor paroxetine. It is filed as cell-based. In a few lines:
as §1
Target sequence in this assay (P31645 whole entry, looked up): as the sequence (P31645 whole entry) above

For assay [7] the target is unchanged. The assay is described as follows: Binding affinity to N-terminal EGFP-tagged SERT (unknown origin) expressed in HEK293 cells at 20 nM by confocal laser scanning microscopy. It is filed as cell-based. Particulars: TDE = time-dependent effect. In a few lines:
as §1
Target sequence in this assay (P31645 whole entry, looked up): as the sequence (P31645 whole entry) above

Assay [8] shares this target. The assay is described as follows: Selectivity ratio of ZP455 Ki to compound Ki for human SERT.
Target sequence in this assay (P31645 whole entry, looked up): as the sequence (P31645 whole entry) above
Assay [9] addresses T1, Sodium-dependent dopamine transporter. Kind of assay: Inhibition of 2,5,6-[3H]-dopamine uptake at human DAT expressed in African green monkey COS7 cells incubated for 10 mins prior to radioligand addition measured after 5 mins by scintillation counting analysis. It is filed as cell-based, COS-7. In a few lines: (§2)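 Uptake inhibition in transiently transfected COS7 cells, with 2,5,6-[3H]dopamine as substrate for both DAT and NET. IC50 came from nonlinear regression. Ki was calculated using the dopamine KM, which was determined in parallel. Values are means of three to four repeats, each in triplicate, with SE interval from pKI ± SE.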

Assay [10] addresses T2, Sodium-dependent noradrenaline transporter. The assay is described as follows: Inhibition of 2,5,6-[3H]-dopamine uptake at human NET expressed in African green monkey COS7 cells incubated for 10 mins prior to radioligand addition measured after 5 mins by scintillation counting analysis. It is filed as cell-based, COS-7. In a few lines: as §2

T1 sequence (Q01959 whole entry): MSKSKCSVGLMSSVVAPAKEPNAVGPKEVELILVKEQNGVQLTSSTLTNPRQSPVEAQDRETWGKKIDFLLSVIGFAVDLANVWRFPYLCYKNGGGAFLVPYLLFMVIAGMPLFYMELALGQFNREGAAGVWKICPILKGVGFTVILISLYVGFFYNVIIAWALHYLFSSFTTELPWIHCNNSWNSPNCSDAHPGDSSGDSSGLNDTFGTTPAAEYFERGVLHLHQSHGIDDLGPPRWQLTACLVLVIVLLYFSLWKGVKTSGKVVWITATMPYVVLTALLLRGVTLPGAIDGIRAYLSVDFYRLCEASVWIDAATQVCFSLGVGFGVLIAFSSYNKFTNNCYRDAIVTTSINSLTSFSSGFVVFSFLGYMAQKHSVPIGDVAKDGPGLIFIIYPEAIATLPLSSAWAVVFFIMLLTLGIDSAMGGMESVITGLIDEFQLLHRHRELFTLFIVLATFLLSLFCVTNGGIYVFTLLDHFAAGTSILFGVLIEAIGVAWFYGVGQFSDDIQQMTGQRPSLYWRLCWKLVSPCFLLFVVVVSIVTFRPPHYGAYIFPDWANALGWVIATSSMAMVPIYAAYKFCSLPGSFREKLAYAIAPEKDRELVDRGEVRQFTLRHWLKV

On to `CN(C)CCC[C@@]1(c2ccc(F)cc2)OCc2cc(C#N)ccc21`, for which the inhibition result in assay [1] and in assay [2] was “inactive” in each case.
In the case of `CCN(CC)c1ccc2c(-c3ccc(S(=O)(=O)NCCCCCC(=O)NCc4ccc5c(c4)CO[C@@]5(CCCN(C)C)c4ccc(F)cc4)cc3S(=O)(=O)[O-])c3ccc(=[N+](CC)CC)cc-3oc2c1`, the Ki in assay [3] was 34 nM; in assay [4], 3 nM. Besides, the inhibition entry in assay [1] and in assay [2] was “inactive” throughout. The result in assay [5] was Active. Besides, the result in assay [6] was inactive. In addition, the Activity result in [7] is “tde”. Also, the Ratio Ki in [8] was determined as 75.
For the compound `CCN(CC)c1ccc2c(-c3ccc(S(=O)(=O)NCCCCCC(=O)NCCCCCN(C)CCC[C@@]4(c5ccc(F)cc5)OCc5cc(C#N)ccc54)cc3S(=O)(=O)[O-])c3ccc(=[N+](CC)CC)cc-3oc2c1`, the Ki in [3] was found to be 250 nM; in assay [4], 180 nM. Besides, the inhibition entry in [1] and in assay [2] was “inactive” in each case.
Take `CCN(CC)c1ccc2c(-c3ccc(S(=O)(=O)NCCCCCC(=O)NCCCc4ccc5c(c4)CO[C@@]5(CCCN(C)C)c4ccc(F)cc4)cc3S(=O)(=O)[O-])c3ccc(=[N+](CC)CC)cc-3oc2c1`: the Ki in [3] amounted to 37 nM; in assay [4], 11 nM. Moreover, the inhibition result in assay [1] and in [2] was “inactive” in each case.
Consider `CCN(CC)c1ccc2c(-c3ccc(S(=O)(=O)NCCCCCC(=O)NCCCN(C)CCC[C@@]4(c5ccc(F)cc5)OCc5cc(C#N)ccc54)cc3S(=O)(=O)[O-])c3ccc(=[N+](CC)CC)cc-3oc2c1`, for which the Ki in assay [3] was found to be 140 nM; in [4] it was 11 nM. The inhibition result in assay [1] and in [2] was “inactive” throughout.
On to `CCN(CC)c1ccc2c(-c3ccc(S(=O)(=O)NCCCCCC(=O)NCCN4C5CCC4[C@@H](C(=O)OC)[C@@H](c4ccc(Cl)c(Cl)c4)C5)cc3S(=O)(=O)[O-])c3ccc(=[N+](CC)CC)cc-3oc2c1` (stereo not given in full), for which the Ki in [3] worked out at 94 nM; in assay [9] it was 20 nM; in assay [10] it was 91 nM.
